# S100A4 MyoIIA: inhibitors of human S100A4 binding to myosin IIA peptide. S100A4/TAMRA-MyoIIA peptide fluorescence polarization. hit rate 0.14% among 360,000. P26447. AID 652163. inhibition, % at 10.7 µM;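 active = mean inhibition of at least 70% across replicates, with every replicate also reaching that level; inconclusive = mean inhibition reaches 70% but some replicates fall short; inactive = mean inhibition below 70%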
# Target sequence (P26447 whole entry, looked up): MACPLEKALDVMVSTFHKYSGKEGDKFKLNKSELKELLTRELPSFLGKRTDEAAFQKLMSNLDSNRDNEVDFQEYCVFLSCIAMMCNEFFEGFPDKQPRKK
#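 System – human S100A4 monomer protein, biochemical binding assay · Buffer or medium – Calcium-containing HEPES buffer, pH 7.2 · Timing – 5 min between mix addition and reading · Also added – TAMRA-labelled myosin IIA heavy-chain peptide probe, 5 nM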
# SIRT5 block: sirtuin-5 (human) deacylase inhibition. Q9NXA8. Purified SirT5, succinyl-peptide AMC, trypsin-coupled fluorescence. inhibition, % at 15 µM. hit rate 1.1% among 330,000. AID 652115; in the data active = inhibition above about 15%; inconclusive = no clear call, values can overlap the other calls
# Target sequence (Q9NXA8 whole entry, looked up): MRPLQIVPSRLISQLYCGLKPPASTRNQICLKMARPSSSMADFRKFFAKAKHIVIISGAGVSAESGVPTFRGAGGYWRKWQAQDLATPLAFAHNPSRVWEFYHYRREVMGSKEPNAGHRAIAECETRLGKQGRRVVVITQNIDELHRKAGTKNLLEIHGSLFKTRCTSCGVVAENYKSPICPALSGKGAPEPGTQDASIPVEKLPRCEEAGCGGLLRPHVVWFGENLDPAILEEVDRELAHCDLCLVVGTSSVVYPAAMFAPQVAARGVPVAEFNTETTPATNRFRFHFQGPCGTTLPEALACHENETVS
# CaV13 FRET inh: Primary screen for inhibitors of IQ motif and Ca2+-dependent inactivation inhibitor domain binding in CACNA1D, Förster resonance energy transfer in living cells, …; AID 743397; inhibition, % at 12.3 µM; HEK cells, CFP/YFP FRET ICDI-IQ, plate reader, 10 min; percent FRET-ratio fall versus neutral wells; hit rate 0.098% among 340,000;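 active = mean replicate inhibition of at least 30% and at least 1% of replicates passing that level; inconclusive = only one of the two criteria is met; inactive = neither criterion is met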
# MLL AF4-AF9 inh: blocks AF4 peptide binding to human AF9. P42568. AlphaScreen, biotin-AF4 peptide binding to FLAG-AF9. inhibition, % at 10 µM. hit rate 0.47% among 350,000;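 active = every replicate reaching a set inhibition limit, whatever the replicate mean, cut at about 25% in these data; inconclusive = mean inhibition reaches that limit but some replicates miss it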
# DENV2 CPE: protects cells from dengue virus 2 cytopathic effect; hit rate 1.7% among 350,000; DENV2-infected cells, cytopathic effect rescue, plate reader; CPE inhibition, % at 9.99 µM; AID 651640; in the data active = CPE inhibition above about 20%, passing the limit was not always enough; inconclusive = no clear call, values can overlap the other calls; tested in BHK-21 cells
# A number is an active result; i = inactive; ? = inconclusive; nt = no result shown. In the library only some 2.7% were active in any assay of this set; here they are far more common.
SMILES,S100A4 MyoIIA,SIRT5 block,CaV13 FRET inh,MLL AF4-AF9 inh,DENV2 CPE
CC(C)C[C@H]1CN(CCCC[C@H]2CNC(=O)C(=O)N2CCC2CCCCC2)C(=O)C(=O)N1CCc1ccccc1,i,i,i,i,i
Cc1c(N)cc(S(=O)(=O)O)cc1NC(=O)c1cccc([N+](=O)[O-])c1,i,28,i,i,i
COc1ccc(NC(=O)N(C)C[C@H]2Oc3cc(C#CCC(C)C)ccc3S(=O)(=O)N([C@@H](C)CO)C[C@H]2C)cc1,i,25.8,nt,i,i
O=C(NC[C@@H]1[C@@H](c2ccccc2)[C@@H](CO)N1C(=O)Cc1cccnc1)C1CC1,i,17,nt,i,i
O=C(Cc1c(O)c2ccccc2oc1=O)c1ccc(F)cc1,i,i,i,47.4,i
Cc1ccc(S(=O)(=O)N(C)C[C@@H]2OCCCC[C@H](C)Oc3ccc(NS(=O)(=O)c4ccccc4)cc3C(=O)N([C@H](C)CO)C[C@@H]2C)cc1,i,21.5,nt,i,i
COc1ccc(CNC(=O)C[C@H]2C[C@@H]3c4cc(NC(=O)CC5CC5)ccc4O[C@@H]3[C@H](CO)O2)cc1,nt,nt,nt,nt,i
COc1ccc(NC(=O)N(C)C[C@H]2Oc3cc(C#CCC(C)C)ccc3S(=O)(=O)N([C@@H](C)CO)C[C@@H]2C)cc1,i,32.7,nt,i,i
O=C1N(Cc2ccccc2)Cc2ccccc2[C@H]2OC(c3ccc(OCCCO)cc3)=N[C@@]12Cc1ccccc1,i,i,nt,i,i
CCCC(=O)Nc1ccc2c(c1)C(=O)N(C)C[C@@H](OC)[C@@H](C)CN(Cc1ccccn1)[C@H](C)CO2,i,i,nt,i,i
CCCC(=O)Nc1ccc2c(c1)OC[C@H](C)N(CC1CCCC1)C[C@H](C)[C@H](OC)CN(C)C2=O,i,i,nt,i,i
COc1ccc(NC(=O)N(C)C[C@@H]2Oc3cc(C#CCC(C)C)ccc3S(=O)(=O)N([C@H](C)CO)C[C@H]2C)cc1,i,24.5,nt,nt,i
COc1ccccc1-c1ccc(C2[C@H]3CNC[C@@H]2N3C(=O)Nc2ccccc2F)cc1 (some centres not stated),i,i,nt,nt,i
CN1CCN(C(=O)[C@H]2[C@H](CO)[C@H]3Cn4c(ccc(C5=CCCC5)c4=O)[C@H]3N2Cc2nccs2)CC1,i,i,nt,i,i
CCCC#Cc1ccc([C@@H]2[C@@H](CO)N3CCCCN(Cc4cncnc4)C[C@@H]23)cc1,i,i,nt,i,26
CC(C)(C)CN1C(=O)C(=O)NC[C@@H]1CCCCN,i,nt,i,i,136
O=C(C[C@@H]1CC[C@@H](NC(=O)Nc2cccc(F)c2)[C@H](CO)O1)NCC1CC1,i,21.8,nt,i,i
CCOc1ccccc1CNC(=O)c1cc2oc3ccccc3c2n1C,nt,nt,i,nt,nt
Cc1noc(C)c1NC(=O)N(C)C[C@H]1OCCCC[C@@H](C)Oc2ccc(NC(=O)Nc3ccc(C(F)(F)F)cc3)cc2C(=O)N([C@H](C)CO)C[C@@H]1C,i,17,nt,i,i
COc1ccc(NC(=O)N(C)C[C@@H]2OCCCC[C@H](C)Oc3ccc(NS(=O)(=O)c4ccccc4)cc3C(=O)N([C@H](C)CO)C[C@H]2C)cc1,i,i,nt,i,58
C[C@H](CO)N1C[C@H](C)[C@@H](CN(C)Cc2ccc3c(c2)OCO3)Oc2ccc(NC(=O)c3ccncc3)cc2CC1=O,i,i,nt,i,29.0
O=C(COc1cccnc1[N+](=O)[O-])Nc1cccc(Br)c1,i,i,i,i,i
O=C1/C(=C/c2cccc(O)c2)SC(=S)N1CC1CCCO1 (configuration not stated),i,i,i,i,i
CO[C@@H]1CN(C)C(=O)c2ccc(NC(=O)c3cc(C)on3)cc2OC[C@H](C)N(C(C)=O)C[C@H]1C,i,i,nt,i,i
O=C1NN(c2ccccc2)C(=O)/C1=C/c1ccc(-c2ccc(C(=O)O)cc2)o1,i,23.9,i,i,i
SMILES,S100A4 MyoIIA,SIRT5 block,CaV13 FRET inh,MLL AF4-AF9 inh,DENV2 CPE
Cc1cc(C)cc(C(=O)Nc2ccc(N3CCN(C(=O)c4ccco4)CC3)cc2)c1,i,i,i,i,i
CC(C)OC(=O)N(C)C[C@@H]1OCc2cn(nn2)CCCC(=O)N([C@@H](C)CO)C[C@@H]1C,i,15.7,nt,i,i
COc1ccc(NC(=O)Nc2cccc3c2O[C@@H](CN(C)Cc2ccccc2)[C@@H](C)CN([C@@H](C)CO)C3=O)cc1,i,i,nt,i,i
Cc1ccc(S(=O)(=O)N(C)C[C@H]2OCCCC[C@H](C)Oc3ccc(NS(=O)(=O)c4c(C)noc4C)cc3C(=O)N([C@@H](C)CO)C[C@H]2C)cc1,i,i,nt,i,49
O=C(C[C@H]1C=C[C@@H](NC(=O)Nc2ccccc2)[C@@H](CO)O1)NCc1ccccn1,i,i,nt,i,i
CCCC(=O)Nc1ccc2c(c1)C(=O)N(C)C[C@H](OC)[C@H](C)CN(Cc1ccccc1)[C@@H](C)CO2,98.0,i,nt,i,i
CCN(C[C@@H]1[C@@H](c2ccccc2)[C@@H](CO)N1C(=O)C1CC1)C(=O)NC1CCCC1,i,i,nt,i,i
C[C@@H]1CN([C@H](C)CO)C(=O)c2cc(NS(=O)(=O)c3ccccc3)ccc2O[C@@H]1CN(C)Cc1ccc(Oc2ccccc2)cc1,i,17.0,nt,i,i
O=C(NCC[C@H]1CC[C@@H](NS(=O)(=O)c2ccccc2F)[C@H](CO)O1)c1ccc(F)cc1,126,i,nt,i,i
O=C(Nc1ccc(-c2ccccc2)cc1)[C@@H]1[C@@H](CO)[C@@H]2Cn3c(cccc3=O)[C@@H]2N1CC1CCCC1,i,15,nt,i,i
O=C(c1ccccc1)N1C[C@H]2[C@@H](c3ccccc31)[C@@H](CO)N2Cc1ccccc1F,i,i,nt,i,i
C/C=C/c1cnc2c(c1)C(=O)N([C@@H](C)CO)C[C@@H](C)[C@H](CN(C)C(=O)NCCC)O2,i,i,nt,i,i
COc1ccccc1NC(=O)CN1CCOCC1,i,i,i,i,75
COc1ccc2c3c(n(C)c2c1)[C@@H](CO)NCC31CCN(Cc2ccc(-c3ccccn3)cc2)CC1,i,nt,nt,?,i
Cc1ccc(S(=O)(=O)N(C)C[C@H]2Oc3ccc(NC(=O)CCCCCC(=O)Nc4ccccc4N)cc3CC(=O)N([C@H](C)CO)C[C@@H]2C)cc1,i,i,nt,i,i
Cc1ccc(S(=O)(=O)N(C)C[C@H]2OCCCC[C@H](C)Oc3ccc(NS(=O)(=O)c4ccc(Cl)cc4)cc3C(=O)N([C@@H](C)CO)C[C@H]2C)cc1,i,26,nt,i,?
COc1ccc(S(=O)(=O)/N=C2/NC(=O)/C(=C/c3ccco3)S2)cc1,i,16,i,i,nt
C[C@H](CO)N1C[C@H](C)[C@H](CN(C)C)Oc2cc(C#Cc3ccccc3)ccc2S1(=O)=O,i,i,nt,i,i
COC(=O)Nc1ccc(Cn2cc(C(F)(F)F)ccc2=O)cc1,i,17.0,i,i,i
C[C@@H]1CN([C@H](C)CO)C(=O)c2cc(NS(=O)(=O)c3ccccc3)ccc2O[C@H]1CN(C)Cc1ccc(-c2ccccc2)cc1,i,15.9,nt,i,?
CCCOc1ccc2c(c1)C(=NN=C(N)N)c1cc(OCCC)ccc1-2,i,i,i,31.7,i
Cc1ccc(S(=O)(=O)N2C[C@@H](O)COC[C@@H]3O[C@H](CC(=O)NCC4CCCCC4)CC[C@H]32)cc1,i,i,nt,i,i
CCCN(C)C[C@H]1Oc2cc(C#CCC3CCCC3)ccc2S(=O)(=O)N([C@@H](C)CO)C[C@H]1C,i,i,nt,i,i
